Reference: ChEMBL document CHEMBL1142097, “EthA, a common activator of thiocarbamide-containing drugs acting on different mycobacterial targets” (Antimicrob Agents Chemother, 2007)
Converted amounts (≈) assume the structure as drawn.

How the values were obtained:
[1] = test system: Mycobacterium tuberculosis variant bovis BCG; test: Antimycobacterial activity against Mycobacterium bovis BCG Pasteur with pMV261 vector; type: functional
Summary of the method: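 Agar MIC on Middlebrook 7H9 or 7H11 with OADC (ADC substituted for isoxyl-type drugs) plus graded drug levels; serial 10-fold dilutions of actively growing culture plated, incubated 37°C for 10–14 days; MIC = lowest concentration blocking 99% of growth. Recombinant Pasteur strains selected with 25 μg/ml kanamycin; ethR::hyg mutant carries a hygromycin-marked transposon in ethR.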

[2] = Drug metabolizing activity of Mycobacterium bovis BCG recombinant ethA expressed in Escherichia coli; type: ADME; settings: mycobacterium tuberculosis variant bovis bcg
Summary of the method: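 N-terminal His6-tagged EthA expressed in E. coli (1 mM IPTG, 22°C, 24 h), Ni2+ affinity-purified with bound FAD. Drug incubated at 37°C for 1 h in 50 mM Tris-HCl pH 7.4, 100 mM KCl, 200 μg/ml BSA, 4 mM NADPH, 8 μg EthA.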

COc1ccc(/C(C)=N/NC(N)=S)cc1
MIC [1]: 0.25 µg/mL (≈ 1.12 µM)

CC(C)CCSc1ccc(NC(=S)Nc2ccc(SCCC(C)C)cc2)cc1
MIC [1]: 40 µg/mL (≈ 92.4 µM) | Activity [2]: 7.37 µmol/min/mg

CC(=O)Nc1ccc(/C=N/NC(N)=S)cc1 [AMITHIOZONE]
MIC [1]: 0.5 µg/mL (≈ 2.12 µM)

CCc1cc(C(N)=S)ccn1 [ETHIONAMIDE]
MIC [1]: 2 µg/mL (≈ 12 µM)

NC(=S)N/N=C/c1cccnc1 [NICOTHIAZONE]
MIC [1]: 10 µg/mL (≈ 55.5 µM)

CC(C)CCOc1ccc(NC(=S)Nc2ccc(OCCC(C)C)cc2)cc1 [TIOCARLIDE]
MIC [1]: 0.25 µg/mL (≈ 0.624 µM) | Activity [2]: 7.56 µmol/min/mg
